Laboratory results as given in ChEMBL document CHEMBL4020840, “Synthesis and Biological Evaluation of Selenium-Containing 4-Anilinoquinazoline Derivatives as Novel Antimitotic Agents” (J Med Chem, 2018).
pIC50: −log10 of the molar value.

What was measured:
[1] = tested on: A549; experiment: Induction of apoptosis in human A549 cells assessed as early apoptotic cells at 2 nM after 48 hrs by Annexin V-FITC/propidium iodide staining based flow cytometry (reference value: 1.48%); assay type: functional
[2] = tested on: A549; experiment: Induction of apoptosis in human A549 cells assessed as early apoptotic cells at 4 nM after 24 hrs by Annexin V-FITC/propidium iodide staining based flow cytometry (reference value: 0.98%); assay type: functional
[3] = tested on: A549; experiment: Cell cycle arrest in human A549 cells assessed as accumulation at G2/M phase at 4 nM after 12 hrs by propidium iodide staining based flow cytometry (reference value: 10.13%); assay type: functional
Summary of the method: (§1)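 A549 seeded in six-well plates at 3 × 10⁵ cells/well and treated for 12 or 24 h; vehicle 0.01% DMSO. Cells fixed overnight in ice-cold 70% ethanol, treated with RNase A at 37 °C for 30 min, then stained with PI at 4 °C for 30 min. About 10 000 events acquired by flow cytometry at 488 nm; three experiments.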

[4] = tested on: A549; experiment: Cell cycle arrest in human A549 cells assessed as accumulation at G2/M phase at 4 nM after 24 hrs by propidium iodide staining based flow cytometry (reference value: 10.13%); assay type: functional; summary of the method: as §1
[5] = tested on: A549; experiment: Induction of apoptosis in human A549 cells assessed as live cells at 4 nM after 24 hrs by Annexin V-FITC/propidium iodide staining based flow cytometry (reference value: 98.84%); assay type: functional
[6] = tested on: A549; experiment: Growth inhibition of human A549 cells after 48 hrs by MTT assay; assay type: functional, cell-based; conditions: A549, 48 h
[7] = tested on: A549; experiment: Induction of mitochondrial membrane disruption in human A549 cells assessed as cells with intact mitochondrial membrane at 4 nM after 48 hrs by JC1 staining based flow cytometry (reference value: 99.13%); assay type: functional
[8] = tested on: A549; experiment: Induction of apoptosis in human A549 cells assessed as live cells at 2 nM after 48 hrs by Annexin V-FITC/propidium iodide staining based flow cytometry (reference value: 98.49%); assay type: functional
[9] = Growth inhibition of human HepG2/DOX cells after 48 hrs by MTT assay; assay type: functional, cell-based
Summary of the method: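 MTT assay: log-phase cells plated at 5 × 10³/well for 24 h, then exposed to a range of test concentrations for 48 h. MTT (5 mg/mL) added for 4 h, formazan dissolved in DMSO, absorbance read at 570 nm. IC50 is the concentration giving 50% growth inhibition, from dose-response curves; at least three independent experiments, mean ± SE.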

Which Activity [1] does the source give for `C[Se]c1ccc(N(C)c2nc(C)nc3ccccc23)cc1` here?
The Activity was 26.51%.

And the Activity [2]?
Its Activity is 26.51%.

What about the Activity [3] of the same compound?
The Activity was 67.1%.

And the Activity [4]?
The Activity was 87.16%.

What about the Activity [5] of the same compound?
The Activity was 64.86%.

What about the pIC50 [6] of the same compound?
The pIC50 was 8.70.

What about the Activity [7] of the same compound?
The Activity was 56.98%.

What about the Activity [8] of the same compound?
Its Activity is 49.81%.

And the pIC50 [9]?
The pIC50 was 8.10.
